# High-throughput results (PubChem)
# Runt-SMMHC FRET = Runt domain-CBFb-SMMHC interaction inhibition. Q01196+Q13951. Cerulean-Runt/Venus-CBFb-SMMHC FRET ratio 530/480, 1 h. inhibition, % at 20 µM. actives 0.74% (n = 220,000);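 active means mean inhibition across duplicate retests at 20 µM reaching about 50%, limit read from the data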;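 further: 0% = DMSO wells and 100% = wells with excess untagged CBFb-SMMHC; inhibitors lower the FRET ratio by blocking Runt binding to CBFb-SMMHC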
# Target sequence (Q01196 whole entry, looked up, the tested form may be a part): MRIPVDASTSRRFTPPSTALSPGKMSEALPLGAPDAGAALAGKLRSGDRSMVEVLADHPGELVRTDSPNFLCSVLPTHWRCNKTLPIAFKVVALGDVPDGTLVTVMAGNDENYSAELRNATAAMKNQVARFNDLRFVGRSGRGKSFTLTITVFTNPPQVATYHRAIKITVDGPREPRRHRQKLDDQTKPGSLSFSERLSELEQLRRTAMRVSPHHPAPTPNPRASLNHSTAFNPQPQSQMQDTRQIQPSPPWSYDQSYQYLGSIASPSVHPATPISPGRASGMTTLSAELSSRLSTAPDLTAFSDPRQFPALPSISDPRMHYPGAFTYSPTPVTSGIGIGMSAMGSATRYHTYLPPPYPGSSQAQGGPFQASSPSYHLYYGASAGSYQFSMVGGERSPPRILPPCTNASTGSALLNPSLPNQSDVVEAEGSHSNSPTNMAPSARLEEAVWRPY
# Target sequence (Q13951 whole entry, looked up, the tested form may be a part): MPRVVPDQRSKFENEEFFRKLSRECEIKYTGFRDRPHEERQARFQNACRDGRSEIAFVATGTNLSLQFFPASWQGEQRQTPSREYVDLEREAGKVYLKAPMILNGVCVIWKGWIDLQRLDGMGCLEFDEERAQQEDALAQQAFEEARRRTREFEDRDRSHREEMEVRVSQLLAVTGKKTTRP
# Runt-CBFb FRET = inhibitors of human RUNX1 Runt domain binding to CBFb; Q01196+Q13951; Cerulean-Runt/Venus-CBFb FRET ratio 530/480, 1 h; inhibition, % at 20 µM; actives 0.46% (n = 220,000); AID 1496;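 active means inhibition over about 50% at 20 µM in the single-dose screen, limit read from the data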;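 further: 0% = DMSO wells and 100% = excess unlabeled CBFb competitor control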
#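 Measured by: fluorescence energy transfer, 422 nm excitation, 530/480 nm emission; test system: Cerulean-tagged RUNX1 Runt domain (FRET donor) fusion protein; buffer or medium: Tris pH 7.5 buffer with BSA; compound: one dose, 20 µM compound, 1% DMSO; times: two 1 h room-temperature incubations shielded from light; benchmarks: unlabeled CBFb 5 µM, positive control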
# VIM-2 inh = blocks Pseudomonas aeruginosa VIM-2 metallo-beta-lactamase. purified VIM-2, nitrocefin hydrolysis, epi-absorbance fluorescence. inhibition, % at 5.6 µM. actives 0.89% (n = 290,000). AID 1527;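 active means inhibition above the mean of all tested compounds plus 3 SD, cutoff set per screening run, cut at about 7.5% in these data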;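 further: red hydrolysis product quenches plate fluorescence so inhibitors raise well fluorescence; 0% = enzyme with DMSO and 100% = DMSO without enzyme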
# IMP-1 inhibitor = blocks Pseudomonas aeruginosa IMP-1 metallo-beta-lactamase | actives 0.45% (n = 290,000) | purified IMP-1, nitrocefin hydrolysis, epi-absorbance fluorescence | inhibition, % at 5.6 µM;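 active means inhibition above the mean plus 3 SD of all compounds in the same screening run, cut at about 4.5% in these data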;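 further: 0% = IMP-1 with DMSO and 100% = DMSO wells lacking enzyme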
#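 System: purified IMP-1 / Input: IMP-1 dispensed at 0.2 nM / Medium: 50 mM HEPES pH 7.1, 50 µM ZnSO4, 0.05% Brij 35 / Timing: 15 min enzyme–compound preincubation, then 25 min nitrocefin reaction, 25 °C / Technique: plate fluorescence quenching by hydrolysis product, ex 480/em 530 nm / Repeats: singlicate testing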
# RanGTP-Imp inh = disruptors of Ran-importin-beta complex formation – biochemical, FRET, CFP-Ran, YFP-importin-beta, homogeneous, primary screen; actives 1.1% (n = 300,000); inhibition, % (concentration not given with the values); cell-free CFP-Ran/YFP-importin-beta FRET ratio; AID 2216;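 active means more than half of the replicate wells show a fall in the fluorescence ratio signal beyond about 16%, limit read from the data, passing the limit was not always enough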;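 further: 0% = DMSO wells and 100% = Ran loaded with GDP instead of GTP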
# VIM-2 inh confirm = VIM-2 inhibition, confirmation assay. shares compounds with IMP-1 inhibitor. purified VIM-2 enzyme, nitrocefin absorbance. inhibition, % at 5.6 µM. actives 73% (n = 200). AID 1860; in the data active means inhibition above about 8%;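 further: 0% = enzyme with vehicle and 100% = no enzyme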
# TEM-1 counter = blocks E. coli TEM-1 beta-lactamase, VIM-2 IMP-1 counter-screen; shares compounds with IMP-1 inhibitor; nitrocefin absorbance inhibition; AID 2184; inhibition, % at 5.6 µM; actives 50% (n = 200); in the data active means inhibition above about 0.66%
# IMP-1 inh conf = confirmation of P. aeruginosa IMP-1 metallo-beta-lactamase inhibitors | shares compounds with IMP-1 inhibitor | purified IMP-1 enzyme, absorbance substrate hydrolysis | inhibition, % at 5.6 µM | actives 60% (n = 200) | AID 2189; in the data active means inhibition above about 4.9%;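 further: 0% = enzyme with vehicle and 100% = vehicle without enzyme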
# YIC counter = counter-screen for RanGTP-importin-beta inhibitors: YIC FRET probe. AID 435026. shares compounds with RanGTP-Imp inh. IC50, µM. actives 40% (n = 1,000). Purified YIC probe, intramolecular FRET ratio YFP/CFP;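 active means fitted half-maximal inhibitory concentration no more than tenfold above the top dose tested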
# Active calls of the source: *; i = inactive; ? = inconclusive; . = no result shown. Most compounds without a hit are left out; they make up all but 2.6% or so of the library.
SMILES,Runt-SMMHC FRET,Runt-CBFb FRET,VIM-2 inh,IMP-1 inhibitor,RanGTP-Imp inh,YIC counter,others
C[C@H](CO)N1C[C@H](C)[C@@H](CN(C)S(=O)(=O)c2cccs2)Oc2ccc(NC(=O)Cc3ccccc3)cc2CC1=O,.,.,.,.,.,>50,
CCOC(=O)C1CCN(C(=O)COC(=O)c2ccc3[nH]c4c(c3c2)CCCC4)CC1,.,.,.,.,19*,>50,
CC(=O)Nc1sc2c(c1-c1nc3ccccc3s1)CCN(C(C)C)C2,85*,24,18*,4.5*,.,.,VIM-2 inh confirm=15*;TEM-1 counter=-3;IMP-1 inh conf=-1
CCOc1ccc(C(=O)C2CCN(C(=O)c3ccccc3C(=O)O)CC2)cc1,0,-1,0,-3,4,.,
CCCc1cc(=O)oc2c(CN3CCN(C)CC3)c(O)c(Cl)cc12,101*,123*,.,.,50*,31*,
Cc1cc(C)c(C#N)c(Nc2ccccc2C)n1,.,.,0,-2,19*,>50,
CCc1cc(=S)n2c([nH]c3ccccc32)c1C#N,24,32,4,-1,3,.,
COC(=O)c1c(NC(NC(=O)c2ccccc2)(C(F)(F)F)C(F)(F)F)sc2c1CCN(C)C2,62,14,-2,0,48*,40*,
CCOc1cc2c(cc1/C=C/c1noc(C)c1[N+](=O)[O-])OC(C)C2 (stereo not given),.,.,17*,13*,-16,.,VIM-2 inh confirm=20*;TEM-1 counter=30*;IMP-1 inh conf=18*
COc1ccc(CCN(C)C(=O)Cn2c(=O)oc3ccccc32)cc1OC,.,.,-2,0,?,.,
O=c1oc2cc(OCCO)ccc2c2c1CCCC2,.,.,4,0,6,.,
NS(=O)(=O)c1ccc(N=Nc2c[nH]c(=O)c(O)c2)cc1,9,15,-10,-10,28*,>50,
CCCNC(=O)CN1C(=O)COc2ccc(S(=O)(=O)N3CC(C)CC(C)C3)cc21 (stereo not given),.,.,-2,-4,2,.,
Cc1ccc2nc(-c3ccccc3)c(CN3CCOCC3)n2c1,-1,1,0,-1,-4,.,
CCCn1c(/C=C/c2cc[n+](C)cc2)nc2ccccc21,.,.,-1,-3,-154,.,
Cn1cc(/C=C/c2cc[n+](C)cc2)c2cc(F)ccc21,.,.,11*,5.7*,-308,.,VIM-2 inh confirm=14*;TEM-1 counter=4.7*;IMP-1 inh conf=7.5*
Cn1c(=O)[nH]c2c(nc(-c3ccc(Cl)cc3)n2C)c1=O,.,.,0,-3,18*,32*,
CCC(=O)Nc1ccc(N/C(N)=N/c2nc(C)cc(C)n2)cc1,2,2,-1,-3,17*,>50,
COc1ccc(C(=O)NCCCn2ccnc2)cc1,0,0,-1,-2,-1,.,
Cn1c2c(c(=O)n(C)c1=O)C(C(F)(F)F)(C(F)(F)F)N=C(CCC1CCCCC1)N2,1,-4,-1,-3,2,.,
COc1ccccc1S(=O)Cc1ccc(C(=O)O)o1 (stereo not given),3,.,-3,-5,20*,>50,
COc1ccc(Cn2c(O)c(C=Nc3ccc(OC)cc3)c3ccccc3c2=O)cc1,-25,-166,0,-1,29*,>26,
CCN(CC)S(=O)(=O)c1ccc(S(=O)(=O)N2CCC(N3CCCCC3)CC2)cc1,.,.,0,-2,1,.,
CCN(CC)c1ccc2cc(C(=O)NCc3ccc(F)cc3)c(=N)oc2c1,.,.,8,21*,99*,.,VIM-2 inh confirm=17*;TEM-1 counter=26*;IMP-1 inh conf=13*
Cn1c(C(=O)NC2CCCCC2)cc2c(=O)n(C)c3ccccc3c21,2,-15,1,-5,-4,.,
SMILES,Runt-SMMHC FRET,Runt-CBFb FRET,VIM-2 inh,IMP-1 inhibitor,RanGTP-Imp inh,YIC counter,others
COCCNC(=O)CN(C(=O)CCC(=O)Nc1ccccn1)c1ccc(C)cc1C,.,.,2,-2,2,.,
CCc1ccccc1NC(=S)N1CCCCCC1,.,.,-2,-3,.,.,
COc1ccccc1C1CC(c2ccc(Cl)cc2)Nc2nc(N)nn21 (stereo not given),4,-1,0,1,18*,>50,
Cc1cc(Oc2nc3c(C)cccn3c(=O)c2/C=C(\C#N)S(=O)(=O)c2ccccc2)ccc1Cl,-122,-147,-2,-4,6,.,
CN(/N=C/c1ccc(-c2ccc([N+](=O)[O-])cc2)o1)c1ccccc1,.,.,26*,30*,-23,.,VIM-2 inh confirm=17*;TEM-1 counter=27*;IMP-1 inh conf=16*
COc1cc(OC)c(-c2c3cc(O)c(=O)cc-3oc3cc(O)c(O)cc23)cc1OC,-336,-92,16*,7.0*,.,.,VIM-2 inh confirm=49*;TEM-1 counter=75*;IMP-1 inh conf=46*
O=[N+]([O-])c1cc([N+](=O)[O-])c(Oc2ccc(Cl)c3cccnc23)cc1NN1CCCCC1,.,.,1,1,3,.,
O=C1c2cccc3c(O)ccc(c23)C(=O)N1c1ccc(Cl)cc1,.,.,30*,22*,-179,.,VIM-2 inh confirm=22*;TEM-1 counter=29*;IMP-1 inh conf=18*
Cc1ccc(OCC(=O)N2CCCCCC2)c(C)c1,3,-1,-3,-7,17*,>50,
CCN(CC)S(=O)(=O)c1ccc(NC(=O)c2cccc3c2C(=O)N(CCOC)C3)cc1,8,-5,-4,-4,19*,>50,
COc1ccccc1Nc1nn2c(=O)c3ccc(C(=O)N4CCCC(C)C4)cc3nc2s1 (stereo not given),.,.,2,-1,-3,.,
O=C(OC(C(=O)NC1CCCCC1)c1ccccc1F)c1ccco1 (stereo not given),.,.,-1,-1,5,.,
Cc1c(Cc2ccccc2)c(=O)oc2c(C)c(OCC(=O)NCc3ccccn3)ccc12,.,.,-2,-1,-1,.,
Cc1ccc(S(=O)(=O)NCCc2cn3nc(C)c(C)nc3n2)cc1C,.,.,-1,-2,20*,26*,
N#Cc1nc(COc2ccccc2F)oc1NCCCn1ccnc1,3,0,10*,39*,3,.,VIM-2 inh confirm=2;TEM-1 counter=-2;IMP-1 inh conf=0
CN1CCc2c(sc(/N=C/c3c[nH]c4ccccc34)c2C#N)C1,3,50,1,1,4,.,
Cc1ccc(NC(=O)CN(C)C(=O)COC(=O)C2=COCCO2)cc1,.,.,.,.,2,.,
Cc1cccc(NC(=O)c2cc(S(=O)(=O)N(C)c3ccc(F)cc3)ccc2Cl)n1,.,.,.,.,20*,>50,
Cc1n[nH]c(C)c1N1C(=O)c2cccc3c(N4CCCCCC4)ccc(c23)C1=O,-180,-294,20*,16*,i,.,VIM-2 inh confirm=27*;TEM-1 counter=21*;IMP-1 inh conf=9.3*
COc1ccc(N2CC(C(=O)Nc3nc4ccc(S(C)(=O)=O)cc4s3)CC2=O)cc1 (stereo not given),.,.,-3,-3,-2,.,
O=S1(=O)N=C(Nc2nncs2)c2ccccc21,-10,2,-2,-5,0,.,
